Data: ChEMBL document CHEMBL1133976, “Orally bioavailable, indole-based nonpeptide GnRH receptor antagonists with high potency and functional activity” (Bioorg Med Chem Lett, 2001)

Assays:
[1] = biological target: T1, Gonadotropin-releasing hormone receptor (Homo sapiens, UniProt P30968); assay: Binding inhibition towards human pituitary gonadotropin-releasing hormone receptor using [125I]buserelin.
T1 sequence (P30968 whole entry): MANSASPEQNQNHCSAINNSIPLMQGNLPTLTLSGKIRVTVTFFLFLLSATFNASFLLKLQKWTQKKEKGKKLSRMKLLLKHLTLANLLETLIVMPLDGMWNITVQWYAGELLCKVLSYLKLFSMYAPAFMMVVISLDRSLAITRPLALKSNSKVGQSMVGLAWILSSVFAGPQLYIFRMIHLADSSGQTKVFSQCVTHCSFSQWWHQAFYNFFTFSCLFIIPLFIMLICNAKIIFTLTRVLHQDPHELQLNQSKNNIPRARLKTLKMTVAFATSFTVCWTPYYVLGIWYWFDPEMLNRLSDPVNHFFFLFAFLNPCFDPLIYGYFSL
In short: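 Competition binding against the agonist radioligand [125I]buserelin at human pituitary GnRH receptor, run in the presence of 0.1% BSA; IC50 reported in nM.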

[2] = biological target: T1, Gonadotropin-releasing hormone receptor; assay: In vitro functional antagonism via inhibition of GnRH-stimulated phosphatidylinositol (PI) hydrolysis in cloned Chinese hamster ovary (CHO) cells stably expressing the human GnRH receptor.; assay type: cell-based
In short: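 Functional antagonism read as inhibition of GnRH-stimulated phosphatidylinositol hydrolysis in cloned CHO cells stably expressing human GnRH receptor; IC50 reported in nM.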

[3] = Oral bioavailability in rat; assay type: ADME, organism-based; details: in vivo
[4] = Oral bioavailability in dog; assay type: ADME, organism-based, Canis lupus familiaris; details: in vivo
[5] = Oral bioavailability in Rhesus monkey; assay type: ADME, organism-based, Macaca mulatta; details: in vivo

Compound | IC50 [1] [nM] | IC50 [2] [nM] | bioavailability [3] [%] | bioavailability [4] [%] | bioavailability [5] [%]
Cc1cc(C)cc(-c2[nH]c3ccc(C(C)(C)C(=O)N4CC5CCC4CC5)cc3c2[C@H](C)CNCCc2ccc(=O)n(C)c2)c1 | 0.2 | 1.4 | – | – | –
Cc1cc(C)cc(-c2[nH]c3ccc(C(C)(C)C(=O)N4CCC5(CC4)OCCO5)cc3c2[C@H](C)CNCCCCc2ccncc2)c1 | 0.6 | 66 | – | – | –
Cc1cc(C)cc(-c2[nH]c3ccc(C(C)(C)C(=O)N4CC5CCC4CC5)cc3c2[C@H](C)CNCCCCc2ccncc2)c1 | 1 | 2.8 | 14 | 7 | –
Cc1cc(C)cc(-c2[nH]c3ccc(C(C)(C)C(=O)N4CCN(C(=O)OC(C)(C)C)CC4)cc3c2[C@H](C)CNCCCCc2ccncc2)c1 | 6.1 | 220 | – | – | –
COCn1cc(CCNC[C@@H](C)c2c(-c3cc(C)cc(C)c3)[nH]c3ccc(C(C)(C)C(=O)N4CC5CCC4CC5)cc23)ccc1=O | 0.4 | 3.9 | – | – | –
CCS(=O)(=O)N1CCN(C(=O)C(C)(C)c2ccc3[nH]c(-c4cc(C)cc(C)c4)c([C@H](C)CNCCCCc4ccncc4)c3c2)CC1 | 4.4 | 124 | – | – | –
Cc1cc(C)cc(-c2[nH]c3ccc(C(C)(C)C(=O)N4C5CCCCC5C5CCCCC54)cc3c2[C@H](C)CNCCCCc2ccncc2)c1 (some centres undefined) | 21 | 31 | – | – | –
Cc1cc(C)cc(-c2[nH]c3ccc(C(C)(C)C(=O)N4CC5CCC4CC5)cc3c2[C@H](C)CNCCc2cccn(C)c2=O)c1 | 5.3 | 82 | – | – | –
Cc1cc(C)cc(-c2[nH]c3ccc(C(C)(C)C(=O)N4CCC(C)(C)CC4)cc3c2[C@H](C)CNCCCCc2ccncc2)c1 | 1.3 | 39 | – | – | –
Cc1cc(C)cc(-c2[nH]c3ccc(C(C)(C)C(=O)N4CC5CCC4CC5)cc3c2[C@H](C)CNCCc2ccncc2)c1 | 0.6 | 7.2 | 8 | 25 | 21
COc1ccc(CCNC[C@@H](C)c2c(-c3cc(C)cc(C)c3)[nH]c3ccc(C(C)(C)C(=O)N4CC5CCC4CC5)cc23)cn1 | 1 | 11 | – | – | –
Cc1cc(C)cc(-c2[nH]c3ccc(C(C)(C)C(=O)N4C[C@H]5CC[C@@H]4C5)cc3c2[C@H](C)CNCCCCc2ccncc2)c1 | 1 | 4 | – | – | –
Cc1cc(C)cc(-c2[nH]c3ccc(C(C)(C)C(=O)N4C[C@@H]5CC[C@H]4C5)cc3c2[C@H](C)CNCCCCc2ccncc2)c1 | 0.4 | 8.7 | – | – | –
Cc1cc(C)cc(-c2[nH]c3ccc(C(C)(C)C(=O)N4CC5CCC(CC5)C4)cc3c2[C@H](C)CNCCCCc2ccncc2)c1 | 2.1 | 13 | – | – | –
Cc1cc(C)cc(-c2[nH]c3ccc(C(C)(C)C(=O)N(CC(C)C)CC(C)C)cc3c2[C@H](C)CNCCCCc2ccncc2)c1 | 5.6 | 14 | – | – | –
Cc1cc(C)cc(-c2[nH]c3ccc(C(C)(C)C(=O)N4C[C@H]5CC[C@@H]4C5)cc3c2[C@H](C)CNCCc2ccncc2)c1 | 1.2 | 1.9 | – | 8.5 | –
Cc1cc(C)cc(-c2[nH]c3ccc(C(C)(C)C(=O)N4C5CCC4CC5)cc3c2[C@H](C)CNCCCCc2ccncc2)c1 | 0.7 | 5.7 | – | – | –
Cc1cc(C)cc(-c2[nH]c3ccc(C(C)(C)C(=O)N4CCC5(CCCC5)CC4)cc3c2[C@H](C)CNCCCCc2ccncc2)c1 | 2.7 | 93 | – | – | –
Cc1cc(C)cc(-c2[nH]c3ccc(C(C)(C)C(=O)N4CC5CCC4CC5)cc3c2[C@H](C)CNCCc2cccnc2)c1 | 0.6 | 2.6 | – | 12 | –
Cc1cc(C)cc(-c2[nH]c3ccc(C(C)(C)C(=O)N4C5CCC4CC5)cc3c2CCNCCCCc2ccncc2)c1 | 1.4 | – | – | – | –
Cc1cc(C)cc(-c2[nH]c3ccc(C(C)(C)C(=O)N4C[C@H]5CCCC[C@H]5C4)cc3c2[C@H](C)CNCCCCc2ccncc2)c1 | 1.4 | 66 | – | – | –
Cc1cc(C)cc(-c2[nH]c3ccc(C(C)(C)C(=O)N4CC5CCC4CC5)cc3c2[C@H](C)CNCCC2CCC(=O)N(C)C2)c1 (some centres undefined) | 0.4 | 8.2 | – | – | –
Cc1cc(C)cc(-c2[nH]c3ccc(C(C)(C)C(=O)N4C5CCCC4CC5)cc3c2[C@H](C)CNCCCCc2ccncc2)c1 | 0.8 | 8.8 | – | – | –
Cc1cc(C)cc(-c2[nH]c3ccc(C(C)(C)C(=O)N4CC5CCC4CC5)cc3c2[C@H](C)CNCCc2cc(C)c(=O)n(C)c2)c1 | 0.6 | 4 | – | 35 | 4
Cc1cc(C)cc(-c2[nH]c3ccc(C(C)(C)C(=O)N4CC5CCC4CC5)cc3c2[C@H](C)CNCCc2ccc(O)nc2)c1 | 0.3 | 1 | – | – | –
Cc1cc(C)cc(-c2[nH]c3ccc(C(C)(C)C(=O)N4CC5(C)CC4CC(C)(C)C5)cc3c2[C@H](C)CNCCCCc2ccncc2)c1 (some centres undefined) | 4.8 | 6.4 | – | – | –
Cc1cc(C)cc(-c2[nH]c3ccc(C(C)(C)C(=O)N4CC5CCCC4C5)cc3c2[C@H](C)CNCCCCc2ccncc2)c1 (some centres undefined) | 4.8 | 6.8 | – | – | –
Cc1cc(C)cc(-c2[nH]c3ccc(C(C)(C)C(=O)N4CC(C)(C)C4)cc3c2[C@H](C)CNCCCCc2ccncc2)c1 | 0.7 | 21 | – | – | –
Cc1cc(C)cc(-c2[nH]c3ccc(C(C)(C)C(=O)N4C5CCC4CC5)cc3c2[C@H](C)CNCCc2ccncc2)c1 | 0.8 | 7 | 23 | 14 | 6.4
